Experimental data as given in ChEMBL document CHEMBL3108778, “Structure-activity relationships of synthetic cordycepin analogues as experimental therapeutics for African trypanosomiasis” (J Med Chem, 2013).
One block for each compound: values may come before it. Calls of active or inactive are those of the source. The rule behind the calls is not given here.

Columns and labels:
[1] = Displacement of [2,8-3H]-adenosine from Trypanosoma brucei AT1/P2 expressed in bloodstream stage of Trypanosoma brucei brucei B48
Method in brief: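 Bloodstream T. b. brucei B48 clone with endogenous TbAT1 deleted and TbAT1 overexpressed. Cells were incubated 20 s with 0.05 μM [2,8-³H]adenosine plus competitor (typically 10 nM–100 μM). Uptake was stopped with ice-cold 1 mM adenosine and centrifugation through oil. Ki came from competition curves, triplicates on at least three occasions.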

[2] = tested on: Trypanosoma brucei brucei; assay: Trypanocidal activity against bloodstream stage of Trypanosoma brucei brucei AnTat1.1E after 72 hrs by WST-1 assay; assay type: functional, organism-based
Method in brief: (§1)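 Bloodstream trypanosomes (6000/well) in log phase were treated in IMDM with 10% FCS for 72 h at 37 °C, 5% CO₂. Compounds were 11-step serial dilutions from DMSO stocks, final DMSO at most 0.25%. Controls were DMSO and 10 μM 3′-deoxyadenosine. Where stated, 1.5 μM deoxycoformycin was co-added. Readout was WST-1 for 2 h, A450. EC50 came from variable-slope nonlinear regression.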

L929 = assay: Cytotoxicity against mouse L929 cells assessed as cell viability after 72 hrs by WST-1 assay; assay type: cell-based; settings: L929, 72 h
Method in brief: (§2)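 MOLT4 (10⁴/well) or L929 (5 × 10³/well) cells were kept in RPMI with 10% FCS and exposed to serial dilutions for 72 h at 37 °C, 5% CO₂. Final DMSO was at most 0.25%. Where stated, 1.5 μM deoxycoformycin was co-added. WST-1 was added for 2 h and A450 read. EC50 came from variable-slope nonlinear fits; triplicate cultures.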

MOLT-4 [3] = assay: Cytotoxicity against human MOLT4 cells assessed as cell viability after 72 hrs by WST-1 assay in presence of deoxycoformycin; assay type: cell-based; settings: MOLT-4, 72 h; method in brief: as §2
Trypanosoma brucei [4] = assay: Trypanocidal activity against bloodstream stage of Trypanosoma brucei after 72 hrs by WST-1 assay in presence of deoxycoformycin; assay type: functional, organism-based; method in brief: as §1
Trypanosoma brucei [5] = assay: Trypanocidal activity against bloodstream stage of Trypanosoma brucei after 72 hrs by WST-1 assay; assay type: functional, organism-based; method in brief: as §1
Trypanosoma brucei [6] = assay: Trypanocidal activity against Trypanosoma brucei; assay type: functional, organism-based; method in brief: as §1
MOLT-4 [7] = assay: Cytotoxicity against human MOLT4 cells assessed as cell viability after 72 hrs by WST-1 assay; assay type: cell-based; settings: MOLT-4, 72 h; method in brief: as §2
[8] = tested on: Trypanosoma brucei brucei; assay: Trypanocidal activity against bloodstream stage of Trypanosoma brucei brucei AnTat1.1E after 72 hrs by WST-1 assay in presence of adenosine kinase inhibitor ABT702; assay type: functional, organism-based
[9] = tested on: Trypanosoma brucei brucei; assay: Trypanocidal activity against bloodstream stage of Trypanosoma brucei brucei AnTat1.1E infected in C57BL6J (B6) mouse assessed as reduction of parasitemia at 2 mg/kg, ip qd measured after 30 days; assay type: functional, organism-based; design: dose 2 mg/kg
Method in brief: (§3)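 Mice were infected ip with T. b. brucei AnTat1.1E and treated ip once daily starting 2 h later. Where stated, 0.2 mg/kg deoxycoformycin was co-given. Vehicle was PBS with 1.25% final DMSO. Parasitemia and weight were recorded every other day, then twice weekly after 30 days. At least six mice per group.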

[10] = tested on: Trypanosoma brucei brucei; assay: Trypanocidal activity against bloodstream stage of Trypanosoma brucei brucei AnTat1.1E infected in C57BL6J (B6) mouse assessed as reduction of parasitemia at 2 mg/kg, ip qd administered for 3 days measured after 40 days in presence of deoxycoformycin; assay type: functional, organism-based; design: dose 2 mg/kg; method in brief: as §3
[11] = Apparent permeability across basolateral to apical side in human Caco2 cells assessed as compound recovery at 10 uM by LC-MS/MS analysis; assay type: ADME, cell-based; settings: Caco-2, read-out: Papp
Method in brief: (§4)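 Caco-2 monolayers (passage 94–105) were used on day 21 on permeable filters. Transport was run in both directions at pH 7.4 on both sides, 37 °C, 500 rpm stirring. The receiver side was sampled at 15, 30 and 60 min, the donor side at 60 min for mass balance. Mannitol served as integrity marker. LC-MS/MS used a 10–1000 nM external standard curve.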

[12] = Tmax in C57BL/6 mouse at 25 mg/kg, po and ip; assay type: ADME, organism-based; design: dose 25 mg/kg, route oral; settings: in vivo
[13] = tested on: Trypanosoma brucei brucei; assay: Trypanocidal activity against bloodstream stage of Trypanosoma brucei brucei AnTat1.1E infected in acute C57BL6J (B6) mouse HAT model assessed as reduction of parasitemia at 30 mg/kg, po qd administered for 6 days measured after 90 days; assay type: functional, organism-based; design: dose 30 mg/kg
[14] = tested on: Trypanosoma brucei brucei; assay: Trypanocidal activity against bloodstream stage of Trypanosoma brucei brucei AnTat1.1E infected in acute C57BL6J (B6) mouse HAT model assessed as day of parasitemia relapse at 1 mg/kg, po bid administered for 5 days; assay type: functional
[15] = tested on: Trypanosoma brucei brucei; assay: Trypanocidal activity against bloodstream stage of Trypanosoma brucei brucei AnTat1.1E infected in acute C57BL6J (B6) mouse HAT model assessed as day of parasitemia relapse at 5 mg/kg, po qd administered for 5 days; assay type: functional
Liver microsome = assay: Metabolic stability in human liver microsomes at 1 uM by LC-MS/MS analysis; assay type: ADME
Method in brief: (§5)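 Pooled human or male CD-1 mouse liver microsomes (0.5 mg/mL) were incubated with 1 μM compound in 0.1 M phosphate pH 7.4, started with 1 mM NADPH. Sampling was at 0, 5, 15 and 40 min, quenched with cold acetonitrile containing warfarin internal standard. Analysis was LC-MS/MS on a relative basis; intrinsic clearance by the well-stirred model. Midazolam and dextromethorphan were CYP controls.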

[16] = Apparent initial half life in C57BL/6 mouse at 25 mg/kg, ip; assay type: ADME, organism-based; design: dose 25 mg/kg, route intraperitoneal; settings: in vivo, read-out: alphat1/2(app) (converted)
[17] = tested on: Trypanosoma brucei brucei; assay: Trypanocidal activity against bloodstream stage of Trypanosoma brucei brucei AnTat1.1E infected in acute C57BL6J (B6) mouse HAT model assessed as day of parasitemia relapse at 15 mg/kg, po qd administered for 5 days; assay type: functional
[18] = Cmax in C57BL/6 mouse at 25 mg/kg, ip; assay type: ADME, organism-based; design: dose 25 mg/kg, route intraperitoneal; settings: in vivo
[19] = Metabolic stability in human plasma at 10 uM measured over 4 hrs by LC-MS/MS analysis; assay type: ADME, cell-free; settings: read-out: Stability
Method in brief: (§6)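 Pooled human plasma (four donors) was spiked with 10 μM final compound. It was dialysed against isotonic phosphate buffer pH 7.4 for 4 h at 37 °C by rapid equilibrium dialysis. A separate sealed plasma sample was held 4 h at 37 °C for stability. Samples were methanol-precipitated and quantified by LC-MS/MS.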

[20] = Apparent permeability across apical to basolateral side in human Caco2 cells at 10 uM by LC-MS/MS analysis; assay type: ADME, cell-based; settings: Caco-2; method in brief: as §4
Caco-2 = assay: Efflux ratio of apparent permeability across basolateral to apical side over apical to basolateral side in human Caco2 cells at 10 uM by LC-MS/MS analysis; settings: caco-2, 10 µM
[21] = tested on: Trypanosoma brucei brucei; assay: Trypanocidal activity against bloodstream stage of Trypanosoma brucei brucei AnTat1.1E infected in acute C57BL6J (B6) mouse HAT model assessed as day of parasitemia relapse at 5 mg/kg, po qd administered for 5 days in presence of deoxycoformycin; assay type: functional
[22] = Cmax in C57BL/6 mouse at 25 mg/kg, po; assay type: ADME, organism-based; design: dose 25 mg/kg, route oral; settings: in vivo
[23] = Apparent terminal half life in C57BL/6 mouse at 25 mg/kg, ip; assay type: ADME, organism-based; design: dose 25 mg/kg, route intraperitoneal; settings: in vivo, read-out: betat1/2(app) (converted)
[24] = Apparent initial half life in C57BL/6 mouse at 25 mg/kg, po; assay type: ADME, organism-based; design: dose 25 mg/kg, route oral; settings: in vivo, read-out: alphat1/2(app) (converted)
[25] = Apparent permeability across basolateral to apical side in human Caco2 cells at 10 uM by LC-MS/MS analysis; assay type: ADME, cell-based; settings: Caco-2; method in brief: as §4
[26] = Apparent permeability across apical to basolateral side in human Caco2 cells assessed as compound recovery at 10 uM by LC-MS/MS analysis; assay type: ADME, cell-based; settings: Caco-2, read-out: Papp; method in brief: as §4
[27] = Metabolic stability in CD-1 mouse liver microsomes at 1 uM by LC-MS/MS analysis; assay type: ADME, Microsome; method in brief: as §5
[28] = Apparent terminal half life in C57BL/6 mouse at 25 mg/kg, po; assay type: ADME, organism-based; design: dose 25 mg/kg, route oral; settings: in vivo, read-out: betat1/2(app) (converted)
[29] = Fraction unbound in human plasma at 10 uM after 4 hrs by equilibrium dialysis method; assay type: ADME, cell-free; method in brief: as §6
[30] = tested on: Trypanosoma brucei brucei; assay: Trypanocidal activity against bloodstream stage of Trypanosoma brucei brucei AnTat1.1E infected in C57BL6J (B6) mouse assessed as reduction of parasitemia at 4 mg/kg, ip qd administered for 10 days measured after 18 days; assay type: functional, organism-based; design: dose 4 mg/kg; method in brief: as §3
[31] = tested on: Trypanosoma brucei brucei; assay: Trypanocidal activity against bloodstream stage of Trypanosoma brucei brucei AnTat1.1E infected in C57BL6J (B6) mouse assessed as reduction of parasitemia at 4 mg/kg, ip qd administered for 10 days measured after 19 to 30 days; assay type: functional, organism-based; design: dose 4 mg/kg; method in brief: as §3
[32] = tested on: Trypanosoma brucei brucei; assay: Trypanocidal activity against bloodstream stage of Trypanosoma brucei brucei AnTat1.1E infected in C57BL6J (B6) mouse assessed as reduction of parasitemia at 4 mg/kg, ip qd administered for 3 days measured after 40 days in presence of deoxycoformycin; assay type: functional, organism-based; design: dose 4 mg/kg; method in brief: as §3
[33] = tested on: Trypanosoma brucei brucei; assay: Trypanocidal activity against bloodstream stage of Trypanosoma brucei brucei AnTat1.1E after 72 hrs by WST-1 assay in presence of deoxycoformycin; assay type: functional, organism-based; method in brief: as §1

Ki [1]: 2600 nM
SMILES: Nc1[nH]c(Cl)nc2ncnc1-2

SMILES: Nc1nc(NCCO)nc2c1ncn2[C@@H]1O[C@H](CO)C[C@H]1O
IC50 ([2]; read-out: IC50): > 50000 nM

Ki [1]: 900 nM
SMILES: Nc1nc(F)nc2nc[nH]c12
IC50 ([2]; read-out: IC50): > 100000 nM

SMILES: OC[C@H]1O[C@@H](n2cnc3cncnc32)[C@H](O)[C@@H]1O [NEBULARINE]
IC50 (L929): 2370 nM
IC50 ([2]; read-out: IC50): 1150 nM

Ki [1]: 180 nM
SMILES: Nc1ncnc2c1ncn2[C@@H]1O[C@H](CO)C[C@H]1O [CORDYCEPIN]
IC50 (MOLT-4 [3]): 100 nM
IC50 (L929): 28700 nM
IC50 (Trypanosoma brucei [4]): 1.2 nM
IC50 (Trypanosoma brucei [5]): 42 nM
IC50 (Trypanosoma brucei [6]): 32 nM
IC50 (MOLT-4 [7]): ≥ 100000 nM
Activity [8]: inactive
IC50 ([2]; read-out: IC50): 30 nM
Activity [9]: inactive
Activity [10]: Active

recovery at 10 µM [11]: 104%
Ki [1]: 960 nM
Tmax [12]: 30 min
Stability (Liver microsome): Stable
half-life [16]: 36 min
Cmax [18]: 9.17 µM
remaining at 4 h, 10 µM [19]: 98%
Papp A→B at 10 µM [20]: 3 ×10⁻⁶ cm/s
Ratio (Caco-2): 0.5
Cmax [22]: 4 µM
half-life [23]: 366 min
half-life [24]: 54 min
Papp B→A at 10 µM [25]: 1.4 ×10⁻⁶ cm/s
recovery at 10 µM [26]: 102%
Stability [27]: Stable
half-life [28]: 408 min
fraction unbound at 4 h, 10 µM [29]: 1
SMILES: Nc1nc(F)nc2c1ncn2[C@@H]1O[C@H](CO)C[C@H]1O
Activity [13]: Active
Time [14]: 2 days
Time [15]: 7 days
IC50 (MOLT-4 [3]): 2130 nM
Time [17]: 7 days
IC50 (Trypanosoma brucei [4]): 170 nM
IC50 (Trypanosoma brucei [5]): 176 nM
IC50 (MOLT-4 [7]): 2440 nM
Time [21]: 5 days
Activity [8]: inactive
IC50 ([2]; read-out: IC50): 170 nM

Ki [1]: 3970 nM
SMILES: Nc1nc(Cl)nc2c1ncn2[C@@H]1O[C@H](CO)C[C@H]1O
IC50 ([2]; read-out: IC50): > 50000 nM

SMILES: Nc1nc(F)nc2c1ncn2[C@@H]1O[C@H](CO)C[C@@H]1O
IC50 ([2]; read-out: IC50): > 100000 nM

SMILES: Nc1nc(F)nc2c1ncn2[C@@H]1O[C@H](CO)[C@@H](O)[C@H]1O
Ki [1]: 2710 nM
IC50 ([2]; read-out: IC50): > 100000 nM

SMILES: Nc1ncnc2c1ncn2[C@@H]1O[C@H](CO)[C@@H](O)[C@@H]1O [VIDARABINE]
IC50 ([2]; read-out: IC50): > 100000 nM

SMILES: OC[C@@H]1C[C@@H](O)[C@H](n2cnc3cncnc32)O1
IC50 (L929): > 100000 nM
IC50 ([2]; read-out: IC50): 8790 nM

Ki [1]: 280 nM
SMILES: Nc1[nH]cnc2ncnc1-2 [ADENINE]

SMILES: Nc1ncnc2c1ncn2[C@@H]1O[C@H](CO)[C@H]2O[C@H]21
IC50 ([2]; read-out: IC50): > 100000 nM

Ki [1]: 9650 nM
SMILES: Nc1nc(Cl)nc2c1ncn2[C@@H]1O[C@H](CO)[C@@H](O)[C@H]1O

SMILES: CCCCCCCC(=O)Nc1ncnc2c1ncn2[C@@H]1O[C@H](CO)C[C@H]1O
Activity [30]: Active
IC50 (L929): 18600 nM
Activity [31]: inactive
Activity [32]: Active
IC50 [33]: 1 nM
IC50 ([2]; read-out: IC50(app)): 28 nM
